Data set [1] relates to Mycobacterium kansasii. As to the kind of experiment: Antimycobacterial activity against Mycobacterium kansasii isolate 6509/96 after 21 days. Format: functional. The note with it: isolate 6509/96, 504 h. Summed up:
(§1)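 Compounds were added as DMSO solutions to Sula semisynthetic medium at 250, 125, 62, 32, 16, 8, 4, 2 and 1 µmol/L. Two M. kansasii strains were used: CNCTC My 235/80 and clinical isolate 6509/96, each with strain dilution 10^-4. Incubation was at 37 °C, and MIC was read at 7, 14 and 21 days.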

Data set [2] deals with Mycobacterium kansasii. As to the kind of experiment: Antimycobacterial activity against Mycobacterium kansasii isolate 6509/96 after 14 days. In kind it is functional. The conditions noted are these: isolate 6509/96, 336 h. Summed up: as §1
Data set [3] is described as follows: Lipophilicity, log K by HPLC. In kind it is physicochemical. Put shortly: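 Capacity factors k were measured by RP-HPLC and log k was calculated from them.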
In data set [4] the test system is Mycobacterium kansasii. As to the kind of experiment: Antimycobacterial activity against Mycobacterium kansasii CNCTC My 235/80 after 21 days. In kind it is functional. The conditions noted are these: CNCTC My 235/80, 504 h. Summed up:
as §1

A short description of data set [5]: Stability assessed as half life in phosphate buffer at pH 5.5 by UV-visible spectroscopy. In kind it is physicochemical. Summed up:
(§2)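 Compound in methanolic solution (10 or 20 µL) was added to tempered 7 × 10^-2 M phosphate buffer (2 mL) at pH 7.4 or 5.5, 37 °C. The absorbance decrease at 224 nm was followed by UV/vis.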

The subject of the next data set is HCT-8. The data set is described as follows: Cytotoxicity against human HCT8 cells after 72 hrs by XTT assay. In kind it is functional, cell-based. The note with it: HCT-8, 72 h. Put shortly:
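HCT-8 cells were grown in EMEM with 5% FBS at 37 °C under 5% CO2. They were harvested with trypsin, seeded at 2 × 10^5 cells/mL and left 24 h. Medium was then replaced with compound in DMSO. DMSO-only wells served as the viability control and 20% DMSO as the cytotoxic control. Reagent was added for 4 h and absorbance read at 450 nm. Triplicates; EC50 reported.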

The test system of data set [6] is Mycobacterium avium. As to the kind of experiment: Antimycobacterial activity against Mycobacterium avium CNCTC My 330/88 after 21 days. Format: functional. The conditions noted are these: CNCTC My 330/88, 504 h. Summed up: (§3)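 Broth dilution in Sula semisynthetic medium, compounds added as DMSO solutions at 250, 125, 62, 32, 16, 8, 4, 2 and 1. Strains came from the Czech National Collection of Type Cultures; the M. tuberculosis inoculum was diluted 10^-3. Cultures were incubated at 37 °C, and MIC was read after 7, 14 and 21 days.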

Data set [7] has as its system Mycobacterium kansasii. The data set is described as follows: Antimycobacterial activity against Mycobacterium kansasii CNCTC My 235/80 after 7 days. In kind it is functional. The conditions noted are these: CNCTC My 235/80, 168 h. Summed up:
as §1

For data set [8], the system named is Mycobacterium tuberculosis. The data set is described as follows: Antimycobacterial activity against Mycobacterium tuberculosis CNCTC My 331/88 after 21 days. In kind it is functional. The note with it: CNCTC My 331/88, 504 h. Summed up:
as §3

The nature of data set [9]: Selectivity index, ratio of EC50 for human HCT8 cells to MIC for Mycobacterium tuberculosis CNCTC My 331/88. Format: functional, HCT-8. Put shortly: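 SI is EC50 in HCT-8 cells divided by the M. tuberculosis MIC. HCT-8 cells were grown in EMEM with 5% FBS at 37 °C under 5% CO₂, trypsinised and seeded at 2 × 10⁵ cells/mL. After 24 h the medium was replaced with compound in DMSO. Controls were DMSO alone and 20% DMSO. Absorbance was read at 450 nm 4 h after reagent addition, in triplicate.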

The test system of data set [10] is Mycobacterium tuberculosis. The data set is described as follows: Antimycobacterial activity against Mycobacterium tuberculosis CNCTC My 331/88 after 14 days. In kind it is functional. The note with it: CNCTC My 331/88, 336 h. Summed up: as §3
Data set [11] deals with Mycobacterium avium. As to the kind of experiment: Antimycobacterial activity against Mycobacterium avium CNCTC My 330/88 after 14 days. The note with it: CNCTC My 330/88, 336 h. In kind it is functional. Summed up: as §3
In data set [12] the test system is Mycobacterium kansasii. The data set is described as follows: Antimycobacterial activity against Mycobacterium kansasii CNCTC My 235/80 after 14 days. In kind it is functional. The conditions noted are these: CNCTC My 235/80, 336 h. Summed up:
as §1

Data set [13] has as its system Mycobacterium kansasii. The data set is described as follows: Antimycobacterial activity against Mycobacterium kansasii isolate 6509/96 after 7 days. Format: functional. The conditions noted are these: isolate 6509/96, 168 h. Put shortly: as §1
A short description of data set [14]: Stability assessed as half life in phosphate buffer at pH 7.4 by UV-visible spectroscopy. In kind it is physicochemical. Put shortly:
as §2

Converted amounts (≈) assume the structure as drawn.

In the case of `CC(C)[C@@H](NC(=O)OCc1ccccc1)C(=O)Oc1ccc(Cl)cc1C(=O)Nc1ccc(Br)cc1`, the MIC (in general, the least concentration at which growth counts as inhibited) in the data set on Mycobacterium kansasii [1] amounted to 8 µM (≈ 4.48 µg/mL); in the data set with Mycobacterium kansasii [2] it was 8 µM (≈ 4.48 µg/mL); with Mycobacterium kansasii [4], 8 µM (≈ 4.48 µg/mL); in the data set on Mycobacterium avium [6], 16 µM (≈ 8.96 µg/mL); against Mycobacterium kansasii [7], 4 µM (≈ 2.24 µg/mL); in [8], 4 µM (≈ 2.24 µg/mL). Further, the minimum inhibitory concentration (MIC) amounted to 2 µM (≈ 1.12 µg/mL) in data set [10], 16 µM (≈ 8.96 µg/mL) in the data set on Mycobacterium avium [11], 8 µM (≈ 4.48 µg/mL) against Mycobacterium kansasii [12] and 8 µM (≈ 4.48 µg/mL) against Mycobacterium kansasii [13]. In data set [3], the “log K” value was 0.9805. Besides, the figures for the half-life in data set [5] and in data set [14] were 14.8 min and 15 min, respectively. In addition, the EC50 (usually the concentration giving half of the maximal effect) with HCT-8 came to 121 µM. Moreover, in [9], the Ratio came out at 33.35.

For `CC(C)[C@H](NC(=O)OCc1ccccc1)C(=O)Oc1ccc(Cl)cc1C(=O)Nc1ccc(Br)cc1`, the minimum inhibitory concentration (MIC) in the data set with Mycobacterium kansasii [1] was 8 µM (≈ 4.48 µg/mL); in the data set with Mycobacterium kansasii [2], 8 µM (≈ 4.48 µg/mL); with Mycobacterium kansasii [4], 8 µM (≈ 4.48 µg/mL); against Mycobacterium avium [6] it was 16 µM (≈ 8.96 µg/mL); in the data set on Mycobacterium kansasii [7], 4 µM (≈ 2.24 µg/mL); in data set [8], 4 µM (≈ 2.24 µg/mL). For the same compound, the MIC in data set [10] was 4 µM (≈ 2.24 µg/mL); in the data set with Mycobacterium avium [11] it was 8 µM (≈ 4.48 µg/mL); in the data set on Mycobacterium kansasii [12], 8 µM (≈ 4.48 µg/mL); in the data set with Mycobacterium kansasii [13], 8 µM (≈ 4.48 µg/mL). Further, the “log K” value in [3] is 0.9803. The half-life (in general, how long it takes for the measured level to halve) is 14.3 min in data set [5] and 14.8 min in data set [14]. For the same compound, in the data set on HCT-8, the concentration giving a half-maximal response (EC50) turned out to be 122 µM. For the same compound, the Ratio in data set [9] worked out at 16.74.

Source of the values: ChEMBL document CHEMBL1136894, “New antituberculotics originated from salicylanilides with promising in vitro activity against atypical mycobacterial strains” (Bioorg Med Chem, 2009).
